Our source for the IC50, Activity and inhibition values is ChEMBL document CHEMBL4024800, “α-Amino-β-carboxymuconate-ε-semialdehyde Decarboxylase (ACMSD) Inhibitors as Novel Modulators of De Novo Nicotinamide Adenine Dinucleotide (NAD+) Biosynthesis” (J Med Chem, 2018).

The structures appear in SMILES notation. Active and inactive are the calls of the source. No cut-off for these calls is given here.

In general, IC50 refers to the concentration needed to halve the response being measured. A lower IC50 goes with higher potency.

Test [1] addresses T1, 2-amino-3-carboxymuconate-6-semialdehyde decarboxylase (Homo sapiens, UniProt Q8TDX5). Briefly: Inhibition of human ACMSD expressed in Pichia pastoris using ACMS as substrate by coupled spectrophotometric assay. In a few lines:
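Recombinant enzyme purified from Pichia pastoris; ACMS substrate generated in a pre-assay mix from 10 μM 3-hydroxyanthranilic acid by Ralstonia metallidurans 3-hydroxyanthranilate 3,4-dioxygenase, formation monitored at 360 nm. Enzyme and compound then added together; activity from initial rate of absorbance decrease minus a no-enzyme control. Serial dilutions, 1.0% DMSO throughout. IC50 from concentration–response curves, mean ± SD of three independent experiments.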
Target sequence in this assay (Q8TDX5 whole entry): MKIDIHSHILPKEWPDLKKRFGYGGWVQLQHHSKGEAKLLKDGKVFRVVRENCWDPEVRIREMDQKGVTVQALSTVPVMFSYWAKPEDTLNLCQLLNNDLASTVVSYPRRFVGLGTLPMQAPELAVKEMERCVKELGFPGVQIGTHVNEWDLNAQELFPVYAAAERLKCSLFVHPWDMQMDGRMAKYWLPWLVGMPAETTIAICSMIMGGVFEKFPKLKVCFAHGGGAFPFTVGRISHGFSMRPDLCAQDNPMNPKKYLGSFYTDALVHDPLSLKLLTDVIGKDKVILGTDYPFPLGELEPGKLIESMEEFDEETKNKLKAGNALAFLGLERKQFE

Test [2] is filed under the species Homo sapiens. Description: Activity at LXR (unknown origin). In a few lines:
(§1)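 Eight-point serial dilutions tested in an in-house AlphaScreen-based nuclear receptor panel; activity derived from nonlinear regression curves.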

Test [3] concerns the target T2, Glucocorticoid receptor (Homo sapiens) (UniProt P04150).
T2 sequence (whole entry): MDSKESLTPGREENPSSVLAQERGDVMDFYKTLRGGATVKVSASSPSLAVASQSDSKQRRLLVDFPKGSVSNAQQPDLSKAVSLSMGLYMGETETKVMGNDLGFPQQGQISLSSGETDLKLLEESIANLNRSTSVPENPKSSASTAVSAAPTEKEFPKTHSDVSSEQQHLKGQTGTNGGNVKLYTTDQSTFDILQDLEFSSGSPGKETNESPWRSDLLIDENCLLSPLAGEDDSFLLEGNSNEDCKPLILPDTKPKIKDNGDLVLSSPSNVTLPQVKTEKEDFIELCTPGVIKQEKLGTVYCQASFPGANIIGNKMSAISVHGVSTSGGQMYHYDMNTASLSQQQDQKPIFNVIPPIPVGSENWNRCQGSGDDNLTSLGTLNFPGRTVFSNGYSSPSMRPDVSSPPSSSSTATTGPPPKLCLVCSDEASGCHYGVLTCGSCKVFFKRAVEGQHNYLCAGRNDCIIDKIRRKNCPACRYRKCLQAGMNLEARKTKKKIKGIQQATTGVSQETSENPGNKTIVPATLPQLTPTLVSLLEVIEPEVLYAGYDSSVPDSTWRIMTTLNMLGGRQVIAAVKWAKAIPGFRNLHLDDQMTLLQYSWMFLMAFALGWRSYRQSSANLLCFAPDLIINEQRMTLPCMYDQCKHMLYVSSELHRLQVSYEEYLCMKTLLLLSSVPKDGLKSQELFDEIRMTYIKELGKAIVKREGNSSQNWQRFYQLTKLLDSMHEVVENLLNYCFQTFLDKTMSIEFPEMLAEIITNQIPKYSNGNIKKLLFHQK
Briefly: Activity at GR (unknown origin). In a few lines:
as §1

Test [4] deals with T3, Bile acid receptor (Homo sapiens) (UniProt Q96RI1).
T3 sequence (whole entry): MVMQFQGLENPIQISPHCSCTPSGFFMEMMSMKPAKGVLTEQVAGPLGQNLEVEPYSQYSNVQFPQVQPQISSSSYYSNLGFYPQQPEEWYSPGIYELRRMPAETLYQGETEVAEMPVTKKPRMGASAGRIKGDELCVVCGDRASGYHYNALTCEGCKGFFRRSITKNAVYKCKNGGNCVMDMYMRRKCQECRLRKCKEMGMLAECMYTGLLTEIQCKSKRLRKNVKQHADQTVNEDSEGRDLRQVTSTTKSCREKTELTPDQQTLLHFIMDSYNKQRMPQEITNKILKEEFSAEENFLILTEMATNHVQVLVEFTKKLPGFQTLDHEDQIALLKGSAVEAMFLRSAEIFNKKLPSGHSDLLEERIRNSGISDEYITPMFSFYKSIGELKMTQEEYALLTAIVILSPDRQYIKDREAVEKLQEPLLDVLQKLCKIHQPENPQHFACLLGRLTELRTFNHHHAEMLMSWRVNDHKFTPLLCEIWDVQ
Briefly: Activity at FXR (unknown origin). In a few lines: as §1

The target of test [5] is T4, Vitamin D3 receptor (Homo sapiens) (UniProt P11473).
T4 sequence (whole entry): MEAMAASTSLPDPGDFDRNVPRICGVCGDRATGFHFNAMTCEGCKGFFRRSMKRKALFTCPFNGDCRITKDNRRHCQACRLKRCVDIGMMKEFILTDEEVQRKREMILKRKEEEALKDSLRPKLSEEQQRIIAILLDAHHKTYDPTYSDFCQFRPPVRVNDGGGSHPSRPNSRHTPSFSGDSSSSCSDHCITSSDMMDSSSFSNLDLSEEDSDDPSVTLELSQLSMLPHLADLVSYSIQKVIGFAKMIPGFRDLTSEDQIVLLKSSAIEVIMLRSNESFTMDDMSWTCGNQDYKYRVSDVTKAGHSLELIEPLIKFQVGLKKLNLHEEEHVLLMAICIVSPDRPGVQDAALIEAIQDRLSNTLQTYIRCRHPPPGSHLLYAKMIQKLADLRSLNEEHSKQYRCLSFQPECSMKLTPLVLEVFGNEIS
Description: Activity at VDR (unknown origin). In a few lines:
as §1

The target of test [6] is T1, 2-amino-3-carboxymuconate-6-semialdehyde decarboxylase. Description: Inhibition of ACMSD in human primary hepatocytes assessed as increase in intracellular NAD+ levels at 5 uM after 48 hrs by NAD/NADH-Glo assay. It is filed as cell-based.
Target sequence in this assay (Q8TDX5 whole entry, looked up): as the sequence (Q8TDX5 whole entry) above
Test [7] is filed under the species Homo sapiens. Briefly: Activity at TR (unknown origin). In a few lines: as §1
The species named for test [8] is Homo sapiens. Description: Activity at PPAR (unknown origin). In a few lines:
as §1

The species named for test [9] is Homo sapiens. Description: Activity at RXR (unknown origin). In a few lines:
as §1

The target in test [10] is Kynurenine 3-monooxygenase (Rattus norvegicus, UniProt O88867). Briefly: Inhibition of rat liver KMO using [3,5-3H]-kynurenine substrate.
Kynurenine 3-monooxygenase, sequence (O88867 whole entry): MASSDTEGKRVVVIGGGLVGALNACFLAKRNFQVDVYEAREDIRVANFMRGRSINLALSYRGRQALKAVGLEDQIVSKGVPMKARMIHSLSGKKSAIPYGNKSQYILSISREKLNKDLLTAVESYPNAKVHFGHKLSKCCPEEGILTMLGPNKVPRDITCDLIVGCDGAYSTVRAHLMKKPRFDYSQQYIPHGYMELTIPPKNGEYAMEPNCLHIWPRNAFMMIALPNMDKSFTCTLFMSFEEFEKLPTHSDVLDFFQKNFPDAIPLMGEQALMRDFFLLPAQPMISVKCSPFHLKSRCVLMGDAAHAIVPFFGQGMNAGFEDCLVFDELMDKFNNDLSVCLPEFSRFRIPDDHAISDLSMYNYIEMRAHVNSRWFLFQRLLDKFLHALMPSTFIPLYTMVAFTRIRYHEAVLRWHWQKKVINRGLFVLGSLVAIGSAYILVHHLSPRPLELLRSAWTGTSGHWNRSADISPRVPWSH

As for `N#Cc1c(Cl)nc(SCc2cccc(C(=O)O)c2)nc1-c1ccccc1`, the 50% inhibitory concentration (IC50) in test [1] was determined as 316 nM.

The compound `N#Cc1c(-c2ccccc2)nc(SCc2cccc(C(=O)O)c2)[nH]c1=O` displayed an IC50 in [1] of 45 nM.

Regarding `N#Cc1c(C2CCCCC2)nc(SCc2cccc(C(=O)O)c2)[nH]c1=O`, 89 nM corresponded to half-maximal inhibition in test [1] (IC50).

`N#Cc1c(-c2cccs2)nc(SCc2cccc(-c3nnn[nH]3)c2)[nH]c1=O`: the result (in the test listed under Homo sapiens [2]; in test [3]; in [4]; in test [5]; in the test listed under Homo sapiens [7]; in the test filed under Homo sapiens [8]) was inactive. Also, the outcome in the test listed under Homo sapiens [9] was inactive. For the same compound, the inhibition result in test [6] was “Active”.

`N#Cc1c(-c2cccs2)nc(SCc2cccc(C(=O)O)c2)[nH]c1=O` came in with an IC50 in test [1] of 20 nM.

As to `O=C(O)C1CC1C(=O)c1ccc(Cl)c(Cl)c1` (centres undefined), in test [10], half-maximal inhibition (IC50) was put at 20 nM.

In test [1], `O=C(O)c1cccc(CSc2nc(-c3ccccc3)cc(=O)[nH]2)c1` returned an IC50 of 1050 nM.
